ChEMBL document CHEMBL4033777, “Next-Generation Hypoxic Cell Radiosensitizers: Nitroimidazole Alkylsulfonamides” (J Med Chem, 2018)
Converted amounts (≈) assume the structure as drawn.

Columns and labels:
[1] = test system: HCT-116; test: Cytotoxicity against human HCT116 cells at anoxic IC50 incubated for 1 hr at 21 degC by clonogenic survival assay; settings: hct-116, 1 h
[2] = Solubility of the compound in alphaMEM containing 5% FCS and 1% DMSO by HPLC analysis; assay type: physicochemical
Procedure, shortened: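 Saturated drug solutions were incubated at 37 °C in αMEM with 5% FCS and 1% DMSO. Dissolved drug was quantified by HPLC.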

[3] = test system: HCT-116; test: Hypoxic cytotoxicity ratio of IC50 for human HCT116 cells under oxic condition to IC50 for human HCT116 cells under anoxic condition
Procedure, shortened: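 HCT116 cells, 700 per well and attached 2 h, got a 4 h exposure to 3-fold serial dilutions (<1% DMSO) under air or in a Pd-catalyst anaerobic chamber with pre-equilibrated medium. Cells were washed, regrown 5 days, and stained with sulforhodamine B to give IC50. HCR = oxic IC50 / anoxic IC50.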

[4] = test system: HCT-116; test: Cytotoxicity against human HCT116 cells incubated for 4 hrs under anaerobic condition measured after 5 days by sulforhodamine B assay; assay type: functional, cell-based
Procedure, shortened: (§1)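 STR-authenticated, mycoplasma-free HCT116 cells in αMEM + 5% FCS were seeded at 700 cells/well and allowed 2 h to attach. Drug was added from DMSO stocks (<1% DMSO) in serial 3-fold dilutions for 4 h, oxic or anoxic (Pd-catalyst anaerobic chamber, medium pre-equilibrated ≥3 days). After washing, cells regrew for 5 days before SRB staining and IC50 determination.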

[5] = test system: HCT-116; test: Hypoxia radiosensitization activity in human HCT116 cells assessed as survival ratio by measuring ratio of cell survival with 15 Gy radiation in absence to presence of compound at anoxic IC50 preincubated for 1 hr followed by 15 Gy irradiation measured after 10 days by methylene blue staining-based cell counting method; assay type: functional
Procedure, shortened: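 Anoxic HCT116 cells were seeded at 10^5/well and treated at the anoxic IC50 concentration for 1 h at room temperature. They were irradiated with 15 Gy (60Co, ~2 Gy/min) in a sealed steel box, then plated clonogenically. Colonies of >50 cells were counted […]. SR15 = survival with radiation / survival with drug + radiation.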

[6] = test system: Mus musculus; test: Toxicity in NIH-III mouse xenografted with human HCT116 cells assessed as change in body weight with 12.5 Gy radiation at 2.20 mmol/kg, iv administered as single dose; settings: in vivo
[7] = test system: Mus musculus; test: Drug level in NIH-III mouse assessed as maximum achievable dose at 10 ml/kg, iv; assay type: ADME; settings: in vivo
Procedure, shortened: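 Non-tumor-bearing female NIH-III mice (~20 g) received freshly prepared solutions i.v. at 10 mL/kg in 0.9% saline with 1% DMSO, or saline with 2 molar equivalents NaHCO3 for phosphate prodrugs. MAD was the maximum dose that dissolved in the injection volume.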

[8] = test system: Plasma; test: Cmax in plasma of NIH-III mouse xenografted with human HCT116 cells at 2.20 mmol/kg, iv administered as single dose by HPLC analysis; assay type: ADME, organism-based; parameters: dose 2.2 mmol/kg, route intravenous; settings: in vivo
Procedure, shortened: (§2)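 Female NIH-III mice bearing subcutaneous HCT116 xenografts (10^6 cells inoculated). At ca. 300 mm3 tumor size, a single i.v. dose was given at the MAD or 75% of the MTD. Vehicle was 0.9% saline with 1% DMSO, or saline with 2 molar equivalents NaHCO3 for phosphate prodrugs. Plasma and tumor were sampled at multiple times by cardiac puncture and excision, assayed by HPLC, and analysed noncompartmentally.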

[9] = Tmax in tumor of NIH-III mouse xenografted with human HCT116 cells at 2.20 mmol/kg, iv administered as single dose by HPLC analysis; assay type: ADME, organism-based, Neoplasm; settings: 2.2 mmol/kg
Procedure, shortened: (§3)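 Female NIH-III mice bearing subcutaneous HCT116 tumors (10^6 cells; ~300 mm3) got a single i.v. dose at the MAD or 75% of the MTD. Vehicle was saline with 1% DMSO, or saline with 2 equivalents of NaHCO3 for the phosphates. Plasma and tumor were sampled at multiple times by cardiac puncture and excision, drug was measured by HPLC, and Tmax came from noncompartmental analysis.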

[10] = Tmax in plasma of NIH-III mouse xenografted with human HCT116 cells at 2.20 mmol/kg, iv administered as single dose by HPLC analysis; assay type: ADME, organism-based; settings: 2.2 mmol/kg
Procedure, shortened: as §3

[11] = test system: HCT-116; test: In vivo hypoxia radiosensitization activity in human HCT116 cells xenografted in NIH-III mouse assessed as survival ratio by measuring ratio of cell survival with 12.5 Gy radiation in absence to presence of compound at 2.20 mmol/kg, iv pretreated as single dose for 10 mins followed by irradiation measured after 18 hrs by excision assay; assay type: functional
[12] = Cmax in tumor of NIH-III mouse xenografted with human HCT116 cells at 2.20 mmol/kg, iv administered as single dose by HPLC analysis; assay type: ADME, organism-based, Neoplasm; parameters: dose 2.2 mmol/kg, route intravenous; settings: in vivo
Procedure, shortened: as §2

[13] = test system: HCT-116; test: Cytotoxicity against human HCT116 cells incubated for 4 hrs under aerobic condition measured after 5 days by sulforhodamine B assay; assay type: cell-based
Procedure, shortened: as §1

[14] = test system: HCT-116; test: Hypoxia radiosensitization activity in human HCT116 cells assessed as survival ratio by measuring ratio of cell survival with radiation in absence to presence of compound at 0.08 mM preincubated for 1 hr followed by 6 to 29 Gy irradiation measured after 10 days by methylene blue staining-based cell counting method; assay type: functional
[15] = test system: HCT-116; test: Hypoxia radiosensitization activity in human HCT116 cells assessed as survival ratio by measuring ratio of cell survival with radiation in absence to presence of compound at 0.08 mM preincubated for 1 hr followed by 6 to 29 Gy irradiation measured after 10 days by methylene blue staining-based cell counting method relative to misonidazole; assay type: functional
[16] = test system: HCT-116; test: Hypoxia radiosensitization activity in human HCT116 cells assessed as survival ratio by measuring ratio of cell survival with radiation in absence to presence of compound at 0.11 mM preincubated for 1 hr followed by 6 to 29 Gy irradiation measured after 10 days by methylene blue staining-based cell counting method relative to misonidazole; assay type: functional
[17] = test system: HCT-116; test: Hypoxia radiosensitization activity in human HCT116 cells assessed as survival ratio by measuring ratio of cell survival with radiation in absence to presence of compound at 0.11 mM preincubated for 1 hr followed by 6 to 29 Gy irradiation measured after 10 days by methylene blue staining-based cell counting method; assay type: functional
[18] = Electrophilicity of the compound in pH 7 phosphate buffer assessed as one-electron reduction potential
Procedure, shortened: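 The one-electron reduction potential was set by pulse radiolysis equilibria at pH 7.0 (2.5 mM phosphate), established within 20 µs against benzylviologen, methylviologen or triquat. ΔE came from equilibrium constants via the Nernst equation, at three concentration ratios and 22 ± 2 °C.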

| SMILES | Activity [1] | solubility [2] [mM] | Ratio IC50 [3] | IC50 [4] [µM] | Ratio [5] | also measured |
| --- | --- | --- | --- | --- | --- | --- |
| O=[N+]([O-])c1cn(CCS(=O)(=O)NCCO)cn1 | Non-Toxic | > 100 | 1 | 10900 | 6.3 | – |
| O=[N+]([O-])c1nccn1CS(=O)(=O)NCCOP(=O)(O)O | – | 185 (≈ 61.1 mg/mL) | – | – | – | Activity [6]: Non-Toxic; Drug uptake [7]: 2.2 mmol/kg; Cmax [8]: 900 µM; Tmax [9]: 10 min; Tmax [10]: 10 min; Ratio [11]: 10; Cmax [12]: 320 µM |
| Cc1ncc([N+](=O)[O-])n1CCS(=O)(=O)N1CCN(C)CC1 | Non-Toxic | 14.5 (≈ 4.6 mg/mL) | 0.6 | 1600 | 1.8 | – |
| COCCNS(=O)(=O)Cn1ccnc1[N+](=O)[O-] | Non-Toxic | – | – | – | – | IC50 [13]: 380 to 4800 µM; Ratio [14]: 2.9; fold change (FC) [15]: 0.78 |
| O=[N+]([O-])c1cncn1CS(=O)(=O)NCCOP(=O)(O)O | – | – | – | – | – | Activity [6]: Non-Toxic; Drug uptake [7]: 2.2 mmol/kg; Cmax [8]: 1100 µM; Tmax [9]: 30 min; Tmax [10]: 10 min; Ratio [11]: 13; Cmax [12]: 140 µM |
| Cc1ncc([N+](=O)[O-])n1CCS(=O)(=O)NCCN1CCOCC1 | Non-Toxic | 44.1 (≈ 15.3 mg/mL) | 1.4 | 800 | 2.71 | – |
| COCCNS(=O)(=O)Cn1cncc1[N+](=O)[O-] | Non-Toxic | – | – | – | – | fold change (FC) [16]: 0.44; Ratio [17]: 1.9 |
| O=[N+]([O-])c1cn(CS(=O)(=O)NCCO)cn1 | – | – | <0.5 | > 6000 | – | – |
| O=C(O)CCNS(=O)(=O)Cn1ccnc1[N+](=O)[O-] | Non-Toxic | 72.1 (≈ 20.1 mg/mL) | 1 | 4400 | 2 | IC50 [13]: 380 to 4800 µM |
| Cc1ncc([N+](=O)[O-])n1CCS(=O)(=O)N1CCOCC1 | Non-Toxic | 2.77 (≈ 0.843 mg/mL) | 1.5 | 38 | 1.33 | – |
| O=[N+]([O-])c1nccn1CCS(=O)(=O)NCCOP(=O)(O)O | – | – | – | – | – | Drug uptake [7]: 2.2 mmol/kg; Cmax [8]: 1140 µM; Tmax [9]: 10 min; Tmax [10]: 10 min; Ratio [11]: 2.9; Cmax [12]: 390 µM |
| COCCNS(=O)(=O)CCn1ccnc1[N+](=O)[O-] | Non-Toxic | 59.4 (≈ 16.5 mg/mL) | 5 | 400 | 6.4 | IC50 [13]: 380 to 4800 µM; Activity [18]: -391 mV |
| COCCCNS(=O)(=O)CCn1c([N+](=O)[O-])cnc1C | Non-Toxic | 17 (≈ 5.21 mg/mL) | 1.2 | 3700 | 5 | – |
| COCC(O)Cn1ccnc1[N+](=O)[O-] (configuration not stated) [MISONIDAZOLE] | Non-Toxic | > 100 | >62.44 | 530 | 7.1 | Activity [18]: -389 mV |
| COCCNS(=O)(=O)CCn1cnc([N+](=O)[O-])c1 | Non-Toxic | 16 (≈ 4.45 mg/mL) | – | > 5300 | 9 | Activity [18]: -538 mV |
| O=[N+]([O-])c1cncn1CCS(=O)(=O)NCCOP(=O)(O)O | – | – | – | – | – | Drug uptake [7]: 2.2 mmol/kg; Ratio [11]: 2.6 |
| CCN(CC)CCNS(=O)(=O)CCn1c([N+](=O)[O-])cnc1C | Non-Toxic | 45.7 (≈ 15.2 mg/mL) | 2 | 1300 | 9 | – |
| Cc1ncc([N+](=O)[O-])n1CCS(=O)(=O)NCCCN(C)C | Non-Toxic | > 53.8 | 3 | 1200 | 8 | – |
| O=C(O)CNS(=O)(=O)Cn1ccnc1[N+](=O)[O-] | Non-Toxic | 59.3 (≈ 15.7 mg/mL) | 10 | 900 | 4 | IC50 [13]: 380 to 4800 µM |
| O=[N+]([O-])c1nccn1CS(=O)(=O)NCCN1CCCC1 | Non-Toxic | 16.1 (≈ 4.88 mg/mL) | 96 | 11 | 1.7 | IC50 [13]: 380 to 4800 µM |
| O=[N+]([O-])c1cn(CS(=O)(=O)NCCN2CCOCC2)cn1 | Non-Toxic | – | 1.3 | 3300 | 7 | – |
